Data on 1 molecule can be found in ChEMBL document CHEMBL2321820, “Discovery of HSD-621 as a Potential Agent for the Treatment of Type 2 Diabetes” (ACS Med Chem Lett, 2013).

Molecules are shown by their SMILES.

Data set [1] can be described thus: Half life in C57B6 mouse at 10 mg/kg, po. The data set is classed as ADME, organism-based. Details: dose 10 mg/kg, route oral. The following applies: in vivo. The method, boiled down:
(§1)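 Male C57B6 mice. IV dose of 2 mg/kg in 50% DMSO/50% PEG200. Oral dose of 10 mg/kg in 2% Tween/0.5% methyl cellulose in water. Values are PK parameters from the iv and po arms.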

Data set [2] in a line: Clearance in Sprague-Dawley rat at 2 mg/kg, iv. The data set is classed as ADME, organism-based. Further details: dose 2 mg/kg, route intravenous. The following applies: in vivo. The method, boiled down:
(§2)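 SD rats received 2 mg/kg iv in 50% DMSO/50% PEG200, or 10 mg/kg po in 2% Tween/0.5% methyl cellulose in water. PK parameters come from each route.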

Data set [3] in a line: Cmax in Beagle dog at 5 mg/kg, po. To be noted: in vivo.
Data set [4] in a line: Oral bioavailability in Beagle dog at 5 mg/kg. The following applies: in vivo.
The species named for data set [5] is Mus musculus. As to the kind of experiment: Antidiabetic activity in C57B6 DIO mouse assessed as reduction in fed glucose level at 0.3 mg/g of food after 31 days by HPLC analysis relative to untreated control. The data set is classed as functional. Details: scale not given: the % may be the effect or the level left. The method, boiled down:
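Male C57B6 mice, 5.5–7 months old, kept on a 35.5% fat diet for 4 months. Compound was mixed into food at 0.3 mg drug/g food for 31 days. Controls received diet 12492. Glucose and insulin were measured fed and fasting.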

For data set [6], the species on record is Mus musculus. The experiment in a line: Toxicity in C57B6 DIO mouse assessed as elevation of alanine aminotransferase at 0.3 mg/g of food after 31 days. It counts as organism-based. To be noted: in vivo, po, 744 h.
Data set [7] is described as follows: Half life in Beagle dog at 2 mg/kg, iv. The data set is classed as ADME, organism-based, Canis lupus familiaris. Further details: dose 2 mg/kg, route intravenous. The following applies: in vivo. A digest of the protocol: (§3)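 Male dogs were given 2 mg/kg intravenously in 50% DMSO/50% PEG200.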
A short description of data set [8]: Half life in Sprague-Dawley rat at 2 mg/kg, iv. The data set is classed as ADME, organism-based. Further details: dose 2 mg/kg, route intravenous. The following applies: in vivo. A digest of the protocol:
as §2

A short description of data set [9]: AUC in Beagle dog at 2 mg/kg, iv. It counts as ADME, organism-based, Canis lupus familiaris. Details: dose 2 mg/kg, route intravenous. The following applies: plasma. A digest of the protocol:
as §3

The subject of data set [10] is Canis familiaris. As to the kind of experiment: Toxicity in dog at 100 to 1000 mg/kg. It counts as organism-based, Canis lupus familiaris. Details: dose 100-1000 mg/kg. The following applies: in vivo. A digest of the protocol:
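Dogs were dosed at 100, 300 and 1000 mg/kg in a 14-day safety assessment and metabolism study.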

The species named for data set [11] is Mus musculus. As to the kind of experiment: Toxicity in C57B6 DIO mouse assessed as reduction of food intake at 0.3 mg/g of food after 31 days. To be noted: in vivo, po, 744 h. It counts as organism-based.
Data set [12] in a line: Tmax in C57B6 mouse at 10 mg/kg, po. It counts as ADME, organism-based. Further details: dose 10 mg/kg, route oral. To be noted: in vivo. A digest of the protocol:
as §1

The nature of data set [13]: Half life in Beagle dog at 5 mg/kg, po. The following applies: in vivo.
For data set [14], the target named is T1, Peroxisome proliferator-activated receptor delta (Homo sapiens, UniProt Q03181).
T1 sequence (Q03181 whole entry): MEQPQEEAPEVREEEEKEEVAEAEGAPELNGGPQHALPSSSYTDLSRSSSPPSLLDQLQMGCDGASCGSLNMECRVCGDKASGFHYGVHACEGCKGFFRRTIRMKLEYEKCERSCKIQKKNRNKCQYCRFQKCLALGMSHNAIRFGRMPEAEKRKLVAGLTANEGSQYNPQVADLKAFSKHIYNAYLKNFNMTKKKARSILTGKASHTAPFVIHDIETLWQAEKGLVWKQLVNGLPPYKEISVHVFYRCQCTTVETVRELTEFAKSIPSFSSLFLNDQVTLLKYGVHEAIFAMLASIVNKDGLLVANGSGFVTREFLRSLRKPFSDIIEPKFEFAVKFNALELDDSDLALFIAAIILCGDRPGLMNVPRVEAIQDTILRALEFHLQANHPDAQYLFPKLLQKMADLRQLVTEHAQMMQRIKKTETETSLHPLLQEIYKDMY
The experiment in a line: Inhibition of PPARbeta (unknown origin).

The target of data set [15] is 11-beta-hydroxysteroid dehydrogenase 1 (Mus musculus, UniProt P50172). As to the kind of experiment: Inhibition of mouse 11beta-HSD1 expressed in CHO cells […] incubated for 30 mins prior to substrate addition measured after 120 mins by chemiluminescence assay in presence of 10% human serum. The data set is classed as cell-based. A digest of the protocol: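 Cell-based assay with 10% (v/v) human serum in the culture medium. Run in duplicate, with 11-point 2-fold dilutions giving the IC50. Lower threshold was 10 nM.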
Sequence of 11-beta-hydroxysteroid dehydrogenase 1 (P50172 whole entry): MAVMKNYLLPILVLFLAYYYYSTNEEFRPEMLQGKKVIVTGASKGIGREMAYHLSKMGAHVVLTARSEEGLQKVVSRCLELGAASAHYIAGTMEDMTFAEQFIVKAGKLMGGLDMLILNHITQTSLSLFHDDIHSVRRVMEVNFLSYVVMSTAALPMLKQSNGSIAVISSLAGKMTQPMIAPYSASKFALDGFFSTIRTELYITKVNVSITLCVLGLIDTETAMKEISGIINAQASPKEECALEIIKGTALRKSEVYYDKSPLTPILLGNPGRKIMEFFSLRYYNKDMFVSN

For data set [16], the target named is T2, 11-beta-hydroxysteroid dehydrogenase type 2 (Homo sapiens, UniProt P80365).
T2 sequence (P80365 whole entry): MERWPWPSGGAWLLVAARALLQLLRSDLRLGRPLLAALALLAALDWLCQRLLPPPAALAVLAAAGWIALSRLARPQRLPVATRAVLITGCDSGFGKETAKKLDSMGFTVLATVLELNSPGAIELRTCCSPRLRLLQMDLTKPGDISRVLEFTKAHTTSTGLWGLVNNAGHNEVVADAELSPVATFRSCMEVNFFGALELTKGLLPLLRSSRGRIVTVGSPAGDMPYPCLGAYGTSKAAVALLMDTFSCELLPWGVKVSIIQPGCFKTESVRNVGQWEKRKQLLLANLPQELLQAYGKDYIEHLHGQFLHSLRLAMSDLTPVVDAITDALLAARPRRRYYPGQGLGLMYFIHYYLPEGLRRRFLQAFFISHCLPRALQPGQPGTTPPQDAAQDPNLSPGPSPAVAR
As to the kind of experiment: Inhibition of human 11beta-HSD2 expressed in CHO cells using […] as substrate incubated for 30 mins prior to substrate addition measured after 120 mins by scintillation counting analysis. It counts as cell-based.

Data set [17] can be described thus: Half life in human liver microsomes. It counts as ADME, Microsome. (In general: Microsomes from liver hold many membrane-bound enzymes, among them those of drug oxidation.)
A short description of data set [18]: Clearance in Beagle dog at 2 mg/kg, iv. Further details: dose 2 mg/kg, route intravenous. It counts as ADME, organism-based, Canis lupus familiaris. To be noted: in vivo. The method, boiled down: as §3
Data set [19] has as its system Rattus norvegicus. The experiment in a line: Toxicity in rat at 200 to 2000 mg/kg. It counts as organism-based. Details: dose 200-2000 mg/kg. To be noted: in vivo. The method, boiled down:
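14-day safety assessment and metabolism study in rats at 200, 600 and 2000 mg/kg.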

Data set [20] has as its system Mus musculus. The experiment in a line: Ex vivo inhibition of 11beta-HSD1 in C57B16 mouse epididymal fat assessed as conversion of [3H]-cortisone to [3H]-cortisol at 10 mg/kg, po after 5 hrs by HPLC analysis relative to vehicle-treated control. The data set is classed as functional. The method, boiled down: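 Mice were dosed orally at 10 mg/kg. Epididymal fat was collected 5 h after dosing for the ex vivo readout.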

A word on the half-life: it is the time in which the quantity being followed falls by half. What is called clearance is a measure of how efficiently the substance is removed, as volume per time. In general, Cmax refers to the peak of the concentration-time curve. In general, bioavailability refers to dose-corrected exposure relative to a reference, in per cent. A word on the AUC: it is concentration integrated over time. One may read the Tmax as the time at which the peak concentration occurs. As usually defined, the IC50 is the concentration at which inhibition is half-maximal. As usually defined, the inhibition in vivo is the change of the read-out against control, counted positive when it falls.

On to `C[C@@H]1CN(c2ccc(F)cc2C(F)(F)F)CCN1S(=O)(=O)c1ccc([C@@](O)(C(N)=O)C(F)(F)F)s1`, for which the half-life in data set [1] was 4.8 h; in [7] it was 20.3 h; in data set [8] it was 8.6 h; in data set [13], 17.2 h; in data set [17], over 0.5 h. Besides, the clearance in data set [2] came to 8 mL/min/kg; in data set [18], 1 mL/min/kg. The molecule also gave a Cmax in [3] of 1440 ng/mL. The same molecule displayed a bioavailability in data set [4] of 54%. Moreover, the Activity is on record as 19% in data set [5]; “Non-toxic” in data set [6]; “Non-toxic” in data set [10]; “Non-toxic” in [11]; “Non-toxic” in data set [19]. Besides, the AUC in data set [9] is 32400 ng·h/mL. Besides, the Tmax in data set [12] amounted to 2 h. Also, the IC50 in [14] is over 100 µM; in data set [15], 0.01 µM; in data set [16], over 100 µM. For the same molecule, the inhibition in vivo at 10 mg/kg in data set [20] stood at 75%.
